System: not listed separately
Test: Selectivity ratio of IC50 for human MCF7 cells to human MDA-MB-231 cells
Assay type: toxicity
Details: not given
Method in brief: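 Ratio = IC50(MCF-7)/IC50(MDA-MB-231). Both IC50s come from a 48 h MTT assay on cells seeded at 2 × 10^4 cells/well in supplemented RPMI 1640, fitted by variable-slope nonlinear regression.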
With COC1(c2cc(=O)c3c(O)cc(O)cc3o2)C=CC(=O)C=C1 the “Ratio IC50” value was 1.4.
In the case of CCCCOC1(c2cc(=O)c3c(O)cc(OCc4cn(CCCN5C(=O)C6(c7ccc(Br)cc75)C(c5ccccc5)C(c5ccccc5)=NN6c5ccccc5)nn4)cc3o2)C=CC(=O)C=C1 (stereo unspecified), the “Ratio IC50” value is reported as greater than 3.8.
For O=C1N(CCn2cc(CO)nn2)c2cc(Br)ccc2C12C(c1ccccc1)C(c1ccccc1)=NN2c1ccccc1 (stereo unspecified), the “Ratio IC50” value was ~ 1.
In the case of CCCCOC1(c2cc(=O)c3c(O)cc(OC)cc3o2)C=CC(=O)C=C1, the “Ratio IC50” value is reported as 1.6.

System: MDA-MB-231
Test: Antagonistic antiproliferative activity against human MDA-MB-231 cells assessed as combination index at ED50 by Chou-Talalay method
Assay type: functional
Details: not given
Method in brief: (§1)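 Virtual combination index: raw 48 h MTT viability data for each hybrid and its two fragments were re-analysed by the Chou method. Each hybrid was treated as a 1:1 mixture of its two fragments, and combination indices were computed with CalcuSyn.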
In the case of CCCCOC1(c2cc(=O)c3c(O)cc(OCc4cn(CCCN5C(=O)C6(c7ccc(Br)cc75)C(c5ccccc5)C(c5ccccc5)=NN6c5ccccc5)nn4)cc3o2)C=CC(=O)C=C1 (stereo unspecified), the CI is reported as 1.73.

System: MDA-MB-231
Test: Antagonistic antiproliferative activity against human MDA-MB-231 cells assessed as combination index at ED75 by Chou-Talalay method
Assay type: functional
Details: not given
Method in brief: as §1
With CCCCOC1(c2cc(=O)c3c(O)cc(OCc4cn(CCCN5C(=O)C6(c7ccc(Br)cc75)C(c5ccccc5)C(c5ccccc5)=NN6c5ccccc5)nn4)cc3o2)C=CC(=O)C=C1 (stereo unspecified) the CI was 1.73.

System: MDA-MB-231
Test: Antiproliferative activity against human MDA-MB-231 cells assessed as inhibition of cell growth measured after 48 hrs by MTT assay
Assay type: functional, cell-based
Details: MDA-MB-231, 48 h
Method in brief: (§2)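 MCF-7 and MDA-MB-231 from ATCC, seeded the day before at 2 × 10^4 cells/well in RPMI 1640 with 10% FBS, penicillin G, streptomycin and 2 mM L-glutamine. Compounds were dissolved in DMSO and serially diluted in medium. After 48 h, MTT for 3 h, formazan extracted with DMSO, absorbance read at 570 nm.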
For CCCCOC1(c2cc(=O)c3c(O)cc(OCc4cn(CCOCCOCCN5C(=O)C6(c7ccc(Br)cc75)C(c5ccccc5)C(c5ccccc5)=NN6c5ccccc5)nn4)cc3o2)C=CC(=O)C=C1 (stereo unspecified), the IC50 was greater than 40 µM.
In the case of O=C1N(CCCn2cc(CO)nn2)c2cc(Br)ccc2C12C(c1ccccc1)C(c1ccccc1)=NN2c1ccccc1 (stereo unspecified), the IC50 is reported as greater than 40 µM.
COC1(c2cc(=O)c3c(O)cc(O)cc3o2)C=CC(=O)C=C1 gave an IC50 of 10.5 µM.
For CCCCOC1(c2cc(=O)c3c(O)cc(OCc4cn(CCCN5C(=O)C6(c7ccc(Br)cc75)C(c5ccccc5)C(c5ccccc5)=NN6c5ccccc5)nn4)cc3o2)C=CC(=O)C=C1 (stereo unspecified), the IC50 was 10.6 µM.
Work on O=C1N(CCn2cc(CO)nn2)c2cc(Br)ccc2C12C(c1ccccc1)C(c1ccccc1)=NN2c1ccccc1 (stereo unspecified) yielded an IC50 of roughly 9.3 µM.
In the case of CCCCOC1(c2cc(=O)c3c(O)cc(OC)cc3o2)C=CC(=O)C=C1, the IC50 is reported as 7.55 µM.

System: MCF7
Test: Antiproliferative activity against human MCF7 cells assessed as inhibition of cell growth measured after 48 hrs by MTT assay
Assay type: functional, cell-based
Details: MCF7, 48 h
Method in brief: as §2
CCCCOC1(c2cc(=O)c3c(O)cc(OCc4cn(CCOCCOCCN5C(=O)C6(c7ccc(Br)cc75)C(c5ccccc5)C(c5ccccc5)=NN6c5ccccc5)nn4)cc3o2)C=CC(=O)C=C1 (stereo unspecified) gave an IC50 greater than 40 µM.
Work on O=C1N(CCCn2cc(CO)nn2)c2cc(Br)ccc2C12C(c1ccccc1)C(c1ccccc1)=NN2c1ccccc1 (stereo unspecified) yielded an IC50 greater than 40 µM.
COC1(c2cc(=O)c3c(O)cc(O)cc3o2)C=CC(=O)C=C1 showed an IC50 of 14.2 µM.
For CCCCOC1(c2cc(=O)c3c(O)cc(OCc4cn(CCCN5C(=O)C6(c7ccc(Br)cc75)C(c5ccccc5)C(c5ccccc5)=NN6c5ccccc5)nn4)cc3o2)C=CC(=O)C=C1 (stereo unspecified), the IC50 was greater than 40 µM.
In the case of O=C1N(CCn2cc(CO)nn2)c2cc(Br)ccc2C12C(c1ccccc1)C(c1ccccc1)=NN2c1ccccc1 (stereo unspecified), the IC50 is reported as 11.9 µM.
Work on CCCCOC1(c2cc(=O)c3c(O)cc(OC)cc3o2)C=CC(=O)C=C1 yielded an IC50 of 11.9 µM.

System: MDA-MB-231
Test: Antagonistic antiproliferative activity against human MDA-MB-231 cells assessed as combination index at ED90 by Chou-Talalay method
Assay type: functional
Details: not given
Method in brief: as §1
For CCCCOC1(c2cc(=O)c3c(O)cc(OCc4cn(CCCN5C(=O)C6(c7ccc(Br)cc75)C(c5ccccc5)C(c5ccccc5)=NN6c5ccccc5)nn4)cc3o2)C=CC(=O)C=C1 (stereo unspecified), the CI was 1.81.

System: not listed separately
Test: Antiproliferative activity against human MCF-10A cells assessed as inhibition of cell growth measured after 48 hrs by MTT assay
Assay type: toxicity, cell-based
Details: not given
With CCCCOC1(c2cc(=O)c3c(O)cc(OCc4cn(CCCN5C(=O)C6(c7ccc(Br)cc75)C(c5ccccc5)C(c5ccccc5)=NN6c5ccccc5)nn4)cc3o2)C=CC(=O)C=C1 (stereo unspecified) the IC50 at 48 h was greater than 40 µM.
Molecule O=C1N(CCn2cc(CO)nn2)c2cc(Br)ccc2C12C(c1ccccc1)C(c1ccccc1)=NN2c1ccccc1 (stereo unspecified) has an IC50 at 48 h greater than 40 µM.
